Results published in paper PMC5508980 (Molecular nutrition & food research, 2017).

Assays:
recombinant HDAC3 = recombinant HDAC3 (Homo sapiens, UniProt O15379); assay: Recombinant HDAC activity assay; format: biochemical; settings: 2 h, read-out: % HDAC activity, Class I HDACs, 3
recombinant HDAC1 = recombinant HDAC1 (Homo sapiens, UniProt Q13547); assay: Recombinant HDAC activity assay; format: biochemical; settings: 2 h, read-out: % HDAC activity, Class I HDACs, 1
Class I HDAC = assay: HDAC activity assay, class I substrate, bovine heart tissue lysate; format: biochemical; settings: 2 hours treatment
How it was run: (§1)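 Bovine heart lysate prepared in PBS pH 7.4 with 0.5% Triton X-100, 300 mM NaCl and protease/phosphatase inhibitors, then clarified; 30 µg protein/well in PBS. Test compound at semi-log increasing concentrations for 2 h, then class-specific AMC-acyl-lysine substrate (1 mM DMSO stock) for 2 h at 37 °C.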

recombinant HDAC8 = target: T1, recombinant HDAC8 (Homo sapiens, UniProt Q9BY41); assay: Recombinant HDAC activity assay; format: biochemical; settings: 2 h, read-out: % HDAC activity, Class I HDACs, 8
T1 sequence (Q9BY41 1-377): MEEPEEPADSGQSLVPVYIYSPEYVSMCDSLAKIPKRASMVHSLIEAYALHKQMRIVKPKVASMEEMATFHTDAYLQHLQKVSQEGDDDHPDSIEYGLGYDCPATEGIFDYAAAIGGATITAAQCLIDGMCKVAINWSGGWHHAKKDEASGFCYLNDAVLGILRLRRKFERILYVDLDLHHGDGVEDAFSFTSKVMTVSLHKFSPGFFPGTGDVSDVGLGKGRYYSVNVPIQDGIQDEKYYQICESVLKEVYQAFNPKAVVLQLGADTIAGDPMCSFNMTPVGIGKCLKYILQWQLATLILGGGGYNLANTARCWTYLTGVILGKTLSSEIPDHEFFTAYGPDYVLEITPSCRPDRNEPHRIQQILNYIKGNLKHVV

recombinant HDAC7 = target: T2, recombinant HDAC7 (Homo sapiens, UniProt Q8WUI4); assay: Recombinant HDAC activity assay; format: biochemical; settings: recombinant protein incubated with 50 µM compound, 2 hrs
T2 sequence (Q8WUI4 1-952): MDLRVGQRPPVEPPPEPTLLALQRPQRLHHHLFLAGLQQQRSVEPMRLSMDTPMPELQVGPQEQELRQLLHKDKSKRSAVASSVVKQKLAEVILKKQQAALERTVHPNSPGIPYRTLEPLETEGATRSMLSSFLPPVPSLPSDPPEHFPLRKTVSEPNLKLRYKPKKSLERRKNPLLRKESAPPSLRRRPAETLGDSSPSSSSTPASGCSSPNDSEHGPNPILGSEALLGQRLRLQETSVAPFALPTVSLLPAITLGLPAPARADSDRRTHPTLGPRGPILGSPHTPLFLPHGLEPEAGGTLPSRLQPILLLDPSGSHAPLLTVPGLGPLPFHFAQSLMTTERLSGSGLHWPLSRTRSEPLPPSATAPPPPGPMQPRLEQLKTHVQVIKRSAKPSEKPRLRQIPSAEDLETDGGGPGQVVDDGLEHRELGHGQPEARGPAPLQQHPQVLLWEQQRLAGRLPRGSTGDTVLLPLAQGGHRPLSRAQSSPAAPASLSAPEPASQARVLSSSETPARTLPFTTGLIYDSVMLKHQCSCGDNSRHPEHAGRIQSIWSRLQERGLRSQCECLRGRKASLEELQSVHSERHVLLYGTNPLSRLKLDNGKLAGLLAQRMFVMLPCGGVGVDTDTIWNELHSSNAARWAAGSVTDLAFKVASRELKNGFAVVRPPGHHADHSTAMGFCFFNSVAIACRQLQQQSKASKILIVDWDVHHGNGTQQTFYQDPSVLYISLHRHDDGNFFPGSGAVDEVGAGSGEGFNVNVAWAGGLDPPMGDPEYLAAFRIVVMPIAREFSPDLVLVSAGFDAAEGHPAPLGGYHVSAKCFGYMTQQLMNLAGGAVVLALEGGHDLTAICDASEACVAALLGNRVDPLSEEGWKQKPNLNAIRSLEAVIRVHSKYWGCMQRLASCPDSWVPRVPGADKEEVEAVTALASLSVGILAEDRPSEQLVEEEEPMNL

recombinant HDAC2 = recombinant HDAC2 (Homo sapiens, UniProt Q92769); assay: Recombinant HDAC activity assay; format: biochemical; settings: 2 h, read-out: % HDAC activity, Class I HDACs, 2
recombinant HDAC9 = recombinant HDAC9 (Homo sapiens, UniProt Q9UKV0); assay: Recombinant HDAC activity assay; format: biochemical; settings: 2 h, read-out: % HDAC activity, Class IIa HDACs, 9
recombinant HDAC5 = recombinant HDAC5 (Homo sapiens, UniProt Q9UQL6); assay: Recombinant HDAC activity assay; format: biochemical; settings: 2 h, read-out: % HDAC activity, Class IIa HDACs, 5
recombinant HDAC10 = target: T3, recombinant HDAC10 (Homo sapiens, UniProt Q969S8); assay: Recombinant HDAC activity assay; format: biochemical; settings: 2 h, read-out: % HDAC activity, Class IIb HDACs, 10
T3 sequence (Q969S8 1-669): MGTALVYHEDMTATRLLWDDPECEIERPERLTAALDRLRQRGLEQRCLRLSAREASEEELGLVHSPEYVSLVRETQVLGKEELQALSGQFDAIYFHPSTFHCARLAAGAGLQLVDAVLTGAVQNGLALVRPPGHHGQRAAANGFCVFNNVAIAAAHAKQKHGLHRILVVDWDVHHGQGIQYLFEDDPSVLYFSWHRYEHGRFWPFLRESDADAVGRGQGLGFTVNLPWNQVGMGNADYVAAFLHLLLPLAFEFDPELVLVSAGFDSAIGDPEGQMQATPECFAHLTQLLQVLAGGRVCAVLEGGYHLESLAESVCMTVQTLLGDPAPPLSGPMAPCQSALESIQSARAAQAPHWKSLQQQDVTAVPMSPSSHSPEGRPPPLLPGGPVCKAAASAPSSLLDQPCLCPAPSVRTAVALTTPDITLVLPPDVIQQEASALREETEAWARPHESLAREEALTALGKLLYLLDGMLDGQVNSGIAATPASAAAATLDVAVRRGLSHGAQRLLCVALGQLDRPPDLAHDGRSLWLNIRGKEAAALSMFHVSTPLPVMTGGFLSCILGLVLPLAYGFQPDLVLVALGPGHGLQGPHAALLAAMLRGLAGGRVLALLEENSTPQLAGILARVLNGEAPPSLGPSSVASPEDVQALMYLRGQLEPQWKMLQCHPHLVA

[1] = system: HDAC activity in bovine cardiac tissue; assay: Natural product library screen with class-selective HDAC substrates; format: biochemical; settings: 2 hours treatment
How it was run: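 The screen covered 131 natural compounds against bovine cardiac tissue lysate at 30 µg protein/well in PBS (pH 7.4 lysis buffer with Triton X-100 and NaCl). Test compound for 2 h, then separate class I, IIa or IIb fluorogenic acyl-lysine-AMC substrates for 2 h at 37 °C. Developer (Triton X-100, 3 µM TSA, 0.75 mg/ml trypsin) for 20 min; fluorescence read at 360/460 nm.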

H9c2 cells = assay: Acetyl-H3K9/14 immunoblot of whole cell extract; format: cell-based, rat; settings: H9c2 myocytes, 50 µM, 2 hours
How it was run: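 H9c2 cells were grown in DMEM with 10% FBS and treated at 90% confluence for 2 h with test compound or DMSO, with TSA as positive control. Washed in ice-cold PBS, lysed in PBS pH 7.4 with 0.5% Triton X-100 and 300 mM NaCl plus inhibitors, sonicated and clarified. SDS-PAGE, nitrocellulose, acetyl-H3K9/14 and total H3 antibodies, chemiluminescence; densitometry; ANOVA with Tukey.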

Class IIb HDAC = assay: HDAC activity assay, class IIb substrate, bovine heart tissue lysate; format: biochemical; settings: 2 hours treatment
How it was run: as §1

recombinant HDAC6 = target: T4, recombinant HDAC6 (Homo sapiens, UniProt Q9UBN7); assay: Recombinant HDAC activity assay; format: biochemical; settings: 2 h, read-out: % HDAC activity, Class IIb HDACs, 6
T4 sequence (Q9UBN7 1-1215): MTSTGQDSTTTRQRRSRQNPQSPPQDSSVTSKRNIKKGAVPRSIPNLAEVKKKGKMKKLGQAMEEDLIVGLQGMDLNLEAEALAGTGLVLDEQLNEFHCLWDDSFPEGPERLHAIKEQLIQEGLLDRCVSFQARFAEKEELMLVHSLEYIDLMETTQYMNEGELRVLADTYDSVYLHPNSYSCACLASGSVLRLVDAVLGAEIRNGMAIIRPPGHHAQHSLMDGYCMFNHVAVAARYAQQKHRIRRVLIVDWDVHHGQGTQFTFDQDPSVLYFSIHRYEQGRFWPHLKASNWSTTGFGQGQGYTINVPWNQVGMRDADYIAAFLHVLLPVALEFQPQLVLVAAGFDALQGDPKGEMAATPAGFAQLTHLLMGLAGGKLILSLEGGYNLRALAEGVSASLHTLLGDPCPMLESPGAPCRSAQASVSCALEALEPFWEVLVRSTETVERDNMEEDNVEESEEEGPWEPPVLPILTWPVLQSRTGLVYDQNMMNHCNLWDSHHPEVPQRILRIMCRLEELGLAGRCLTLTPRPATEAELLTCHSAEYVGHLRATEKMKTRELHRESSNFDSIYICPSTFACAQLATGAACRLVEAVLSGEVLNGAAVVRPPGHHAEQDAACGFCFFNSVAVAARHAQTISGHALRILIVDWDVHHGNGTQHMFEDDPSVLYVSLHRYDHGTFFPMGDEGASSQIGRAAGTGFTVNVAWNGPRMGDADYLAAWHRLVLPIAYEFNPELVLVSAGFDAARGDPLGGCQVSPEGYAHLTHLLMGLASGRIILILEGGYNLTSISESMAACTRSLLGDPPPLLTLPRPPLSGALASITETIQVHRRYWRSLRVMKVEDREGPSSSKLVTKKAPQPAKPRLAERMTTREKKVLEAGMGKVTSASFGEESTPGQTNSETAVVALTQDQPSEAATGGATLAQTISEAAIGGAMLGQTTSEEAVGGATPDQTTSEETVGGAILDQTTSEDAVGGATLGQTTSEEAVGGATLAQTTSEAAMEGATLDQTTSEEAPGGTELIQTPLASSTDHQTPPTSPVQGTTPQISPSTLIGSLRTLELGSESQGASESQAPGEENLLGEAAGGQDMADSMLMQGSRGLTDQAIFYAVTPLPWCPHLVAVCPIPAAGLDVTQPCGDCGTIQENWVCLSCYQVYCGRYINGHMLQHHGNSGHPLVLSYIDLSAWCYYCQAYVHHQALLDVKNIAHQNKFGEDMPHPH

recombinant HDAC2, sequence (Q92769 whole entry): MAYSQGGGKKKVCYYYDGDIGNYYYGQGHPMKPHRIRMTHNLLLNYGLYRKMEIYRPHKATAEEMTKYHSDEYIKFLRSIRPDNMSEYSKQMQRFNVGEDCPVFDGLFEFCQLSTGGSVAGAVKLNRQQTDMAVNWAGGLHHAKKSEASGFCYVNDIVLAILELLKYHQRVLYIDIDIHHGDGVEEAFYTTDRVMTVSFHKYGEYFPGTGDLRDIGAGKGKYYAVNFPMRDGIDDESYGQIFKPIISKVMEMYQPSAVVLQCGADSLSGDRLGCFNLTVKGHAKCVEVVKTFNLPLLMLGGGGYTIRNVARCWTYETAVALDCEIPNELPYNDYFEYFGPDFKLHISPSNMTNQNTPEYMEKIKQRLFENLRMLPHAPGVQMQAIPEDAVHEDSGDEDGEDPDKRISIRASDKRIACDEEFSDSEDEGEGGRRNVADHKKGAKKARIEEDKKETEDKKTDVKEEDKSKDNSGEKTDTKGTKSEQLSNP
recombinant HDAC1, sequence (Q13547 whole entry): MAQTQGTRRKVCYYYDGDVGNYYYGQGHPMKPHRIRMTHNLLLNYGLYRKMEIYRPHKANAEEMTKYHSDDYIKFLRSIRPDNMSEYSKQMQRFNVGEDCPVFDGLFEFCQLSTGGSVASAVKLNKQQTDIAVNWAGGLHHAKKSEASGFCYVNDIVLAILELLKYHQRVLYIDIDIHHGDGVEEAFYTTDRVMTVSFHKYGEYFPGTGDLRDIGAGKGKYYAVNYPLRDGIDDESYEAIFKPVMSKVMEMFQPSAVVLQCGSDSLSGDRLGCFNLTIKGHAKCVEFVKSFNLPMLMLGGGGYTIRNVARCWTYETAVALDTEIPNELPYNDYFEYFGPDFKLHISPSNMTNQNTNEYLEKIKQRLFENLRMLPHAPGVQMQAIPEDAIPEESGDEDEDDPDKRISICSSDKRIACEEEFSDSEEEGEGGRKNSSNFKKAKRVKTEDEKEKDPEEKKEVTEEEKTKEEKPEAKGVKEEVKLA
recombinant HDAC3, sequence (O15379 whole entry): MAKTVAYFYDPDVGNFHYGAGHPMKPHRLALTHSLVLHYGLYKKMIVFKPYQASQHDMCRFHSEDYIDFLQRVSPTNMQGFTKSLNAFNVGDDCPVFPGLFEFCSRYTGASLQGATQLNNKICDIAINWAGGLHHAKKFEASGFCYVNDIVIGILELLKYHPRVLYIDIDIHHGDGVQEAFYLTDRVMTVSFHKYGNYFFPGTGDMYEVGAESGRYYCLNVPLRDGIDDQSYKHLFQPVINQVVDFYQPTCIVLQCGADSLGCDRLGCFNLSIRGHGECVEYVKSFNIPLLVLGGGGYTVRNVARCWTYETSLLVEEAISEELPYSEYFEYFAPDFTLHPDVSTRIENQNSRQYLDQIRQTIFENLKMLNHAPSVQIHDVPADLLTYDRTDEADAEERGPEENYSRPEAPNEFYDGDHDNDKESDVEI
recombinant HDAC3, sequence (Q9Y618 395-489 partner limits assumed): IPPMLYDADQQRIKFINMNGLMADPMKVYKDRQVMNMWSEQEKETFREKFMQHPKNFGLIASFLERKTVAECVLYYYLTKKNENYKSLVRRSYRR
recombinant HDAC5, sequence (Q9UQL6 whole entry): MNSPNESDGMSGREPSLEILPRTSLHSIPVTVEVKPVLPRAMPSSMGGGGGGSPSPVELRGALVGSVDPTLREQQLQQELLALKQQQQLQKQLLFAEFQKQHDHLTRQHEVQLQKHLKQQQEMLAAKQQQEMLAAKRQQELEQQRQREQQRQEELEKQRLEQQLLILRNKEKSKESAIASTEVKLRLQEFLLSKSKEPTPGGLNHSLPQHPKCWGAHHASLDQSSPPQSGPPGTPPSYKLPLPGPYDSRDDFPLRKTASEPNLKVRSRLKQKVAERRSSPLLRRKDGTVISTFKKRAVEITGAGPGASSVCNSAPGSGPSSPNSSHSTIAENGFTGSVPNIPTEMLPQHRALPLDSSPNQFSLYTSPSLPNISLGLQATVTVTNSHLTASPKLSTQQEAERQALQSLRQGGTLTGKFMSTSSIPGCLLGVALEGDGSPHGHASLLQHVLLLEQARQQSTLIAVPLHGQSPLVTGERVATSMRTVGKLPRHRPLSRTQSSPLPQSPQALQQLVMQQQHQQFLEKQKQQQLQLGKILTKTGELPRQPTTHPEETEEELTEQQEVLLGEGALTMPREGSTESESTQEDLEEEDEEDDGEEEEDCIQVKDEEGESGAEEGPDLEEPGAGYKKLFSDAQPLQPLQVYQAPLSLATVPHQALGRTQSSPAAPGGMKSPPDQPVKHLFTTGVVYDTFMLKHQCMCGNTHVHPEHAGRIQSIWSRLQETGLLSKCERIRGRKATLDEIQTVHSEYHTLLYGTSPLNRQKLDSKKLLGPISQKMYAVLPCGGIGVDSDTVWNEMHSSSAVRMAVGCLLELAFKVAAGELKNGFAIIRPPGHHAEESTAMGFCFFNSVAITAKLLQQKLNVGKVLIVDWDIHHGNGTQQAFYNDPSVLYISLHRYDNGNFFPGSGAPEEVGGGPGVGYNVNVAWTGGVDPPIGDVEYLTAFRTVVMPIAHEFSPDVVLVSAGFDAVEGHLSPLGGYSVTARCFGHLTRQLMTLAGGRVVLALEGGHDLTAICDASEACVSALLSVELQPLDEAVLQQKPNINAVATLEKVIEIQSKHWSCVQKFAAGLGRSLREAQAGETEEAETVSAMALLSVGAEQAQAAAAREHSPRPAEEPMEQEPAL
recombinant HDAC9, sequence (Q9UKV0 whole entry): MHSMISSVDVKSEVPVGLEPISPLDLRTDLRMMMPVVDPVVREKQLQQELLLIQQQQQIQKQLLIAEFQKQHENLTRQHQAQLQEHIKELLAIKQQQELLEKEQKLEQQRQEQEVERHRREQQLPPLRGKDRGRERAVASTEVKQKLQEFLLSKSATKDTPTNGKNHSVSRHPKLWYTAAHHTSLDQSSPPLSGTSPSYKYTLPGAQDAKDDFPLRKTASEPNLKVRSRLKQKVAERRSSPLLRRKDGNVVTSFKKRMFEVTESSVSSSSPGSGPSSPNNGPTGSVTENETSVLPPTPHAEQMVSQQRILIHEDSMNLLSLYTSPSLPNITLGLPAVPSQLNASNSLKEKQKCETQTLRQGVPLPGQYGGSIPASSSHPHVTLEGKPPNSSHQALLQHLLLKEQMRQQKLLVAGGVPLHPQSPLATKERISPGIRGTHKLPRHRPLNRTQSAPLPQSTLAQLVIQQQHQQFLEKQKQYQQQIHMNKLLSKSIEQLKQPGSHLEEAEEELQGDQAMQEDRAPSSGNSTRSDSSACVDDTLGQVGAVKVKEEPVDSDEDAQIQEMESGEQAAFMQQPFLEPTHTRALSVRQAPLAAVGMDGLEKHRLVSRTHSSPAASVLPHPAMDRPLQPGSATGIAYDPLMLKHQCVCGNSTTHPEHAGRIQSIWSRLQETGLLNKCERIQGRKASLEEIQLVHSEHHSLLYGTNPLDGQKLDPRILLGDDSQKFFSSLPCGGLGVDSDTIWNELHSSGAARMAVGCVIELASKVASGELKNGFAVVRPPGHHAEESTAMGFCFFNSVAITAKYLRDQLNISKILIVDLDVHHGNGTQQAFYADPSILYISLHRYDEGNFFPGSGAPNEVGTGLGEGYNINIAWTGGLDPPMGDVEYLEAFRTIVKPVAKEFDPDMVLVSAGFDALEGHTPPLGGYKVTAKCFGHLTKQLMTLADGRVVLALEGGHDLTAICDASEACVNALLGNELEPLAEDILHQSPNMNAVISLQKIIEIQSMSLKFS

With O=c1cc(-c2ccc(O)cc2)oc2cc(O)cc(O)c12 [Apigenin] the remaining activity at 50 µM (recombinant HDAC3) was 72.7%, the remaining activity at 50 µM (recombinant HDAC1) was 76.4% and the “class I HDAC activity, effect in words” value (Class I HDAC) was “only inhibit class I HDAC activity”. For the same compound, the remaining activity at 50 µM (recombinant HDAC8) was 76.5%, the “% HDAC activity, Class IIa HDACs, 7” value (recombinant HDAC7) was “-” and the remaining activity at 50 µM (recombinant HDAC2) was 90.4%.

With Cc1cc2c(C(C)C)c(O)c(O)c(C=O)c2c(O)c1-c1c(C)cc2c(C(C)C)c(O)c(O)c(C=O)c2c1O [Gossypol] the remaining activity at 50 µM (recombinant HDAC3) was 42.1%, the remaining activity at 50 µM (recombinant HDAC1) was 42.6% and the remaining activity at 50 µM (recombinant HDAC9) was 44.5%. For the same compound, the remaining activity at 50 µM (recombinant HDAC8) was 40.7%, the remaining activity at 50 µM (recombinant HDAC5) was 51.5% and the remaining activity at 50 µM (recombinant HDAC10) was 42.6%. The “% HDAC activity, Class IIa HDACs, 7” value (recombinant HDAC7) was “-”, the “catalytic HDAC activity across class I, IIa and IIb substrates, effect in words” value [1] was “dose-dependent pan-HDAC inhibition” and the “acetylation of histone 3 on lysine 9/14 (Ac-H3 K9/14) via immunoblot” value (H9c2 cells) was “increased”. The remaining activity at 50 µM (recombinant HDAC2) was 15.1%.

In the case of Oc1cc2c(cc1O)[C@@H]1c3ccc(O)c(O)c3OC[C@]1(O)C2 [Hematoxylin], the “class IIb HDAC activity, effect in words” value (Class IIb HDAC) is reported as “targeted class IIb HDACs for inhibition”, the “% HDAC activity, Class IIa HDACs, 7” value (recombinant HDAC7) is reported as “-” and the remaining activity at 50 µM (recombinant HDAC6) is reported as 81.8%.

For Nc1ccccc1NC(=O)c1ccc(CNc2nccc(-c3cccnc3)n2)cc1 [MGCD, MGCD0103, reference compound], the “class I HDAC activity, effect in words” value (Class I HDAC) was “only inhibited class I HDAC activity”.
